The text below walks through data of ChEMBL document CHEMBL1154125, “Ebenfurans IV-VIII from Onobrychis ebenoides: evidence that C-prenylation is the key determinant of the cytotoxicity of 3-formyl-2-arylbenzofurans” (J Nat Prod, 2008).

In assay [1] the test system is MCF7. Briefly: Cytotoxicity against human MCF7 cells at 10 uM by MTT assay relative to control in absence of 17-beta-estradiol. The format is functional. The essentials: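 MCF-7 cells were grown in phenol red-free MEM with 5% dextran-charcoal-stripped FBS and vehicle (DMSO) only. They were exposed for 3 days to agents dissolved in DMSO: test compounds at 10 µM, 17β-estradiol at 0.1 nM, ICI 182,780 at 1 µM. MTT formazan was read at 550 nm. Efficacy = OD test × 100/OD vehicle control, given as mean ± SEM of at least three independent assays.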
On the technique in general: Formazan colour is commonly taken as a measure of viable cells.

Assay [2] addresses T1, Estrogen receptor (Homo sapiens) (UniProt P03372).
T1 sequence (whole entry): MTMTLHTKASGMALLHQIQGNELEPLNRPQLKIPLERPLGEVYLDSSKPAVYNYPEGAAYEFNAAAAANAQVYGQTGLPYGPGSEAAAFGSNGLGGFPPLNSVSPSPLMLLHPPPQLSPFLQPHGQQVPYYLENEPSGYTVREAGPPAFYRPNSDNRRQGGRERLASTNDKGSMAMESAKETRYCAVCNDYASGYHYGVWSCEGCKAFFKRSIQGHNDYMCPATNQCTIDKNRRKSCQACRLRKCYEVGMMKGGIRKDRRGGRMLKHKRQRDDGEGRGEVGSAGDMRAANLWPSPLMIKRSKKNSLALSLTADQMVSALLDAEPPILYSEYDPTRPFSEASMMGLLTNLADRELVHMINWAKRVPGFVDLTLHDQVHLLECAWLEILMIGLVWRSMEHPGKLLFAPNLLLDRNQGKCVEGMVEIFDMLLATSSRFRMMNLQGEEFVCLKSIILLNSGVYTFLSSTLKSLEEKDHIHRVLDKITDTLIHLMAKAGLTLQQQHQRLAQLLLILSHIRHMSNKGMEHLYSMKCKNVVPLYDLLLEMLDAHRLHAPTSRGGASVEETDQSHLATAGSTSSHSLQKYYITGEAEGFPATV
Briefly: Binding affinity to recombinant ERalpha by fluorescence polarization assay relative to 17-beta-estradiol. A general note: In fluorescence polarisation assays a small probe gives low polarisation when free and higher when bound to something large.

Assay [3] concerns MCF7. The experiment in a line: Cytotoxicity against human MCF7 cells by MTT assay in presence of 17-beta-estradiol. The format is functional, cell-based. The essentials:
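In phenol red-free MEM with 5% dextran-charcoal-treated FBS containing 0.1 nM 17β-estradiol, MCF-7 cultures received increasing concentrations of agents (DMSO solutions) for 3 days. Readout was MTT formazan absorbance at 550 nm relative to cells given the hormone alone. EC50 = concentration reaching 50% of efficacy, derived only for statistically significant effects.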

The subject of assay [4] is MCF7. Briefly: Cytotoxicity against human MCF7 cells at 10 uM by MTT assay relative to control in presence of 17-beta-estradiol. The format is functional. The essentials: (§1)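 MCF-7 cells were kept in phenol red-free MEM with 5% dextran-charcoal-stripped FBS supplemented with 0.1 nM 17β-estradiol. They were treated for 3 days with test compounds at 10 µM, 17β-estradiol at 0.1 nM, or ICI 182,780 at 1 µM, all in DMSO. MTT conversion was read at 550 nm. OD × 100/OD of estradiol-alone control, mean ± SEM, ≥3 independent assays.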

Assay [5] has as its system MCF7. The experiment in a line: Cytotoxicity against human MCF7 cells by MTT assay in absence of 17-beta-estradiol. The format is functional, cell-based. Summed up: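 Cells were grown in steroid-depleted medium (phenol red-free MEM, 5% dextran-charcoal FBS) plus DMSO vehicle. Increasing concentrations of agents in DMSO were applied for 3 days. Viable cells were estimated from MTT formazan absorbance at 550 nm. EC50 = concentration giving 50% of efficacy, computed only for statistically significant effects.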

Assay [6] relates to MCF7. The experiment in a line: Cytotoxicity against human MCF7 cells at 1 uM by MTT assay relative to control in the absence of 17-beta-estradiol. The format is functional. The essentials:
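MCF-7 cells in phenol red-free MEM with 5% dextran-charcoal-stripped FBS, vehicle (DMSO) only, no estradiol. ICI 182,780 at 1 µM applied for 3 days. Viable cells assessed by MTT formazan absorbance at 550 nm. Efficacy = OD treated ×100/OD vehicle control; mean ± SEM of at least three independent assays.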

Assay [7] deals with MCF7. The experiment in a line: Cytotoxicity against human MCF7 cells at 1 uM by MTT assay relative to control in presence of 17-beta-estradiol. The format is functional. Summed up:
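MCF-7 cells in phenol red-free MEM with 5% dextran-charcoal-stripped FBS, supplemented with 0.1 nM 17β-estradiol. Treated with ICI 182,780 at 1 µM (DMSO) for 3 days. MTT conversion to formazan read at 550 nm. Efficacy = OD treated ×100/OD of estradiol-alone control; mean ± SEM of ≥3 independent assays.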

Assay [8] relates to MCF7. The experiment in a line: Cytotoxicity against human MCF7 cells at 0.1 nM by MTT assay relative to control in absence of 17-beta-estradiol. The format is functional.
For assay [9], the system named is MCF7. The experiment in a line: Cytotoxicity against human MCF7 cells at 0.1 nM by MTT assay relative to control in presence of 17-beta-estradiol. The format is functional. The essentials:
as §1

Regarding `COc1cc(O)c2c(C=O)c(-c3ccc(O)cc3O)oc2c1` [EBENFURAN II], the results for the Activity with MCF7 [1] and with MCF7 [4] were 111% and 64%, respectively. In addition, the relative binding affinity (RBA) in assay [2] was found to be 0.18. Moreover, in the assay with MCF7 [3], the EC50 came out at 5.5 µM.
For `COc1cc2oc(-c3ccc(O)cc3O)c(C=O)c2c(O)c1CCC(C)(C)O` [EBENFURAN V], the Activity in the assay with MCF7 [1] is 115%; with MCF7 [4], 98%. In addition, in assay [2], the relative binding affinity (RBA) was found to be 0.23.
As to `COc1cc(O)ccc1-c1oc2cc(OC)c(CC=C(C)C)c(O)c2c1C=O` [EBENFURAN IV], the Activity amounted to 54% in the assay on MCF7 [1] and 31% in the assay on MCF7 [4]. In addition, the relative binding affinity (RBA) in [2] is 0.46. The EC50 in the assay on MCF7 [3] was 3.9 µM; in the assay on MCF7 [5] it was 6.7 µM.
Regarding `COc1cc(O)ccc1-c1oc2cc(OC)c(CCC(C)(C)O)c(O)c2c1C=O` [EBENFURAN VI], the figures for the Activity with MCF7 [1] and with MCF7 [4] were 154% and 118%, respectively. Moreover, the relative binding affinity (RBA) in [2] is 0.06. The same compound showed an EC50 with MCF7 [5] of 4.8 µM.
As to `C[C@]12CC[C@@H]3c4ccc(O)cc4C[C@@H](CCCCCCCCC[S+]([O-])CCCC(F)(F)C(F)(F)F)[C@H]3[C@@H]1CC[C@@H]2O` (stereo partly drawn) [FULVESTRANT], the Activity in the assay on MCF7 [6] came to 103%; in the assay with MCF7 [7], 63%.
Take `C=C(C)C(O)Cc1c(OC)cc2oc(-c3ccc(O)cc3O)c(C=O)c2c1O` (stereo not drawn) [EBENFURAN VII]: the Activity with MCF7 [1] was 123%; with MCF7 [4], 79%. Further, in assay [2], the relative binding affinity (RBA) stood at 0.94.
For the compound `COc1cc2oc(-c3ccc(O)cc3O)c(C=O)c2c(O)c1CC=C(C)C` [EBENFURAN III], the Activity in the assay with MCF7 [1] is 47%; with MCF7 [4], 31%. Moreover, in assay [2], the relative binding affinity (RBA) is 0.09. Moreover, the EC50 in the assay on MCF7 [3] is 2.9 µM; in the assay with MCF7 [5], 2.6 µM.
On to `C[C@]12CC[C@@H]3c4ccc(O)cc4CC[C@H]3[C@@H]1CC[C@@H]2O` [ESTRADIOL], for which the Activity with MCF7 [8] was determined as 163%; with MCF7 [9], 104%.

A word on the EC50: it is the midpoint of the concentration-response curve.
